The record followed here is article PMC10583827 (RSC Medicinal Chemistry, 2023).

Usually IC50 stands for the concentration that gives 50% inhibition. Read a low IC50 as greater potency in that assay.

Structures are written as SMILES. Entries after “also recorded” stand apart in the source; their conditions may differ.

Series [1] is described as follows: Cyclic voltammetry. Type of series: physicochemical. To be noted: acetonitrile; for ipa/ipc, ratio of anodic to cathodic current / ΔEp, wave potential separation (Epa − Epc): scan rate 100 mV s−1; for E1/2, half wave potential (E1/2 = (Epa + Epc)/2) / Epa, anodic wave potential / Epc, cathodic wave potential: scan rate 100 mV s−1, V vs. Ag/AgCl. In outline: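 Test compound at 0.5 mM in anhydrous acetonitrile with 0.1 M […] as background electrolyte. Three-electrode cell: glassy carbon working, Pt wire counter, Ag/AgCl reference. Scanned from −1.7 to +1.0 V at 100 mV s−1 with a 20 mV E step, 6 cycles per compound, at 25 °C. Half-wave potentials were taken from the voltammograms.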

Series [2] is described as follows: Host macrophage cytotoxicity, resazurin assay. Type of series: cell-based. To be noted: human, PMA-differentiated THP-1 cells (macrophages). (In general: Alamar Blue is a resazurin reagent that responds to reducing activity.)
In series [3] the test system is Vero cells. As to the kind of experiment: General/basal cytotoxicity, resazurin assay.
In series [4] the test system is L. donovani strain 9515 amastigotes. As to the kind of experiment: Intramacrophage antileishmanial assay. Type of series: cell-based, Leishmania donovani. Conditions: antimonial-resistant L. donovani; activity retained 72 hours post lysis.
Series [5] concerns L. major strain IR173 amastigotes. As to the kind of experiment: Intramacrophage antileishmanial assay. To be noted: activity retained 72 hours post macrophage lysis. Type of series: cell-based, Leishmania major.

For `O=[N+]([O-])c1ccc(/C=N/N=C/c2ccccc2)o1` [1a, (1E,2E)-1-Benzylidene-2-[(5-nitrofuran-2-yl)methylene]hydrazine], in series [1], the “ipa/ipc, ratio of anodic to cathodic current” value (from here on “ipa/ipc, ratio of anodic”) worked out at 1.016; the “ΔEp, wave potential separation (Epa − Epc)” value (“ΔEp … (Epa − Epc)” below) was determined as 0.24 V; the “E1/2, half wave potential (E1/2 = (Epa + Epc)/2)” value (shortened to “E1/2, half wave potential”) is reported as −0.88 V; the “Epa, anodic wave potential” value is recorded as −0.76 V. In addition, in series [1], the “Epc, cathodic wave potential” value was −1.00 V. This compound showed an IC50 at 72 h in series [2] of over 100 µM.
Regarding `O=[N+]([O-])c1ccc(/C=N/N=C/c2ccccc2)s1` [1b, (1E,2E)-1-Benzylidene-2-[(5-nitrothiophen-2-yl)methylene]hydrazine], in series [1], the “ipa/ipc, ratio of anodic” value is 1.032; the “ΔEp … (Epa − Epc)” value was determined as 0.22 V; the “E1/2, half wave potential” value was −0.95 V; the “Epa, anodic wave potential” value is recorded as −0.84 V. Also, the “Epc, cathodic wave potential” value in series [1] was −1.06 V. Also, the “Toxicity to mammalian cells, class in words” value (“Toxicity to mammalian cells” for short) in series [3] is recorded as “moderate toxicity”. Also, the “Cidal anti-amastigote activity against L. donovani” value in series [4] is “cidal”. For the same compound, the IC50 at 72 h in series [2] was over 100 µM.
For `O=[N+]([O-])c1ccc(/C=N/N=C/c2ccc(F)cc2)o1` [2a, (1E,2E)-1-(4-Fluorobenzylidene)-2-[(5-nitrofuran-2-yl)methylene]hydrazine], the “Cidal anti-amastigote activity against L. major” value in series [5] was “cidal”. In series [1], the “ipa/ipc, ratio of anodic” value was found to be 0.990; the “ΔEp … (Epa − Epc)” value came to 0.28 V; the “E1/2, half wave potential” value was −0.92 V; the “Epa, anodic wave potential” value was −0.78 V. Further, in series [1], the “Epc, cathodic wave potential” value is recorded as −1.06 V.
On to `O=[N+]([O-])c1ccc(/C=N/N=C/c2ccc(F)cc2)s1` [2b, (1E,2E)-1-(4-Fluorobenzylidene)-2-[(5-nitrothiophen-2-yl)methylene]hydrazine], for which, in series [1], the “ipa/ipc, ratio of anodic” value amounted to 1.022; the “ΔEp … (Epa − Epc)” value worked out at 0.22 V; the “E1/2, half wave potential” value is on record as −0.89 V; the “Epa, anodic wave potential” value is −0.78 V. Further, in series [1], the “Epc, cathodic wave potential” value is −1.00 V. Moreover, in series [3], the “Toxicity to mammalian cells” value was “low toxicity”. In addition, in series [2], the 50% inhibitory concentration (IC50) at 72 h was over 100 µM.
Consider `O=[N+]([O-])c1ccc(/C=N/N=C/c2ccc(Cl)cc2)o1` [3a, (1E,2E)-1-(4-Chlorobenzylidene)-2-[(5-nitrofuran-2-yl)methylene]hydrazine], for which the “Cidal anti-amastigote activity against L. major” value in series [5] was “cidal”. In series [1], the “ipa/ipc, ratio of anodic” value is recorded as 0.967; the “ΔEp … (Epa − Epc)” value came to 0.28 V; the “E1/2, half wave potential” value is on record as −0.94 V; the “Epa, anodic wave potential” value is −0.80 V. For the same compound, the “Epc, cathodic wave potential” value in series [1] was −1.08 V. Moreover, the “Toxicity to mammalian cells” value in series [3] is on record as “low toxicity; also recorded: non-toxic”. This compound showed a half-inhibitory concentration (IC50) at 72 h in series [2] of over 100 µM.
Consider `O=[N+]([O-])c1ccc(/C=N/N=C/c2ccc(Cl)cc2)s1` [3b, (1E,2E)-1-(4-Chlorobenzylidene)-2-[(5-nitrothiophen-2-yl)methylene]hydrazine], for which, in series [1], the “ipa/ipc, ratio of anodic” value is recorded as 0.889; the “ΔEp … (Epa − Epc)” value turned out to be 0.22 V; the “E1/2, half wave potential” value is −0.85 V; the “Epa, anodic wave potential” value is given as −0.74 V. Besides, the “Epc, cathodic wave potential” value in series [1] is recorded as −0.96 V.
For `O=[N+]([O-])c1ccc(/C=N/N=C/c2ccc(Br)cc2)s1` [4b, (1E,2E)-1-(4-Bromobenzylidene)-2-[(5-nitrothiophen-2-yl)methylene]hydrazine], in series [1], the “ipa/ipc, ratio of anodic” value amounted to 0.961; the “ΔEp … (Epa − Epc)” value was determined as 0.24 V; the “E1/2, half wave potential” value is on record as −0.92 V; the “Epa, anodic wave potential” value is given as −0.80 V. Moreover, in series [1], the “Epc, cathodic wave potential” value is listed as −1.04 V.
In the case of `Cc1ccc(/C=N/N=C/c2ccc([N+](=O)[O-])o2)cc1` [5a, (1E,2E)-1-(4-Methylbenzylidene)-2-[(5-nitrofuran-2-yl)methylene]hydrazine], in series [1], the “ipa/ipc, ratio of anodic” value is given as 1.007; the “ΔEp … (Epa − Epc)” value is given as 0.24 V; the “E1/2, half wave potential” value is on record as −0.94 V; the “Epa, anodic wave potential” value is −0.82 V. The “Epc, cathodic wave potential” value in series [1] is on record as −1.06 V. In series [3], the “Toxicity to mammalian cells” value is “low toxicity”. In series [2], this compound displayed an IC50 at 72 h of over 100 µM.
For the compound `Cc1ccc(/C=N/N=C/c2ccc([N+](=O)[O-])s2)cc1` [5b, (1E,2E)-1-(4-Methylbenzylidene)-2-[(5-nitrothiophen-2-yl)methylene]hydrazine], in series [1], the “ipa/ipc, ratio of anodic” value was 1.000; the “ΔEp … (Epa − Epc)” value was found to be 0.24 V; the “E1/2, half wave potential” value was −0.90 V; the “Epa, anodic wave potential” value is given as −0.78 V. The “Epc, cathodic wave potential” value in series [1] is recorded as −1.02 V.
With `COc1ccc(/C=N/N=C/c2ccc([N+](=O)[O-])o2)cc1` [6a, (1E,2E)-1-(4-Methoxybenzylidene)-2-[(5-nitrofuran-2-yl)methylene]hydrazine], in series [1], the “ipa/ipc, ratio of anodic” value is reported as 0.965; the “ΔEp … (Epa − Epc)” value turned out to be 0.34 V; the “E1/2, half wave potential” value is −0.85 V; the “Epa, anodic wave potential” value is reported as −0.68 V. For the same compound, in series [1], the “Epc, cathodic wave potential” value is −1.02 V. Moreover, in series [4], the “Cidal anti-amastigote activity against L. donovani” value is given as “cidal”. In addition, in series [2], the IC50 at 72 h is over 100 µM.
Consider `COc1ccc(/C=N/N=C/c2ccc([N+](=O)[O-])s2)cc1` [6b, (1E,2E)-1-(4-Methoxybenzylidene)-2-[(5-nitrothiophen-2-yl)methylene]hydrazine], for which, in series [1], the “ipa/ipc, ratio of anodic” value is 0.990; the “ΔEp … (Epa − Epc)” value is recorded as 0.24 V; the “E1/2, half wave potential” value is −0.92 V; the “Epa, anodic wave potential” value is listed as −0.80 V. In addition, in series [1], the “Epc, cathodic wave potential” value is on record as −1.04 V.
Consider `O=[N+]([O-])c1ccc(/C=N/N=C/c2ccc(OCc3ccccc3)cc2)o1` [7a, (1E,2E)-1-[4-(Benzyloxy)benzylidene]-2-[(5-nitrofuran-2-yl)methylene]hydrazine], for which, in series [1], the “ΔEp … (Epa − Epc)” value stood at 0.26 V; the “E1/2, half wave potential” value is recorded as −0.91 V; the “Epa, anodic wave potential” value was −0.78 V; the “Epc, cathodic wave potential” value is recorded as −1.04 V. The “Toxicity to mammalian cells” value in series [3] is on record as “low toxicity”. For the same compound, the IC50 at 72 h in series [2] was over 100 µM.
In the case of `O=[N+]([O-])c1ccc(/C=N/N=C/c2ccc(OCc3ccccc3)cc2)s1` [7b, (1E,2E)-1-[4-(Benzyloxy)benzylidene]-2-[(5-nitrothiophen-2-yl)methylene]hydrazine], in series [3], the “Toxicity to mammalian cells” value is recorded as “low toxicity”. This compound had a half-maximal inhibitory concentration (IC50) at 72 h in series [2] of over 100 µM.
`O=[N+]([O-])c1ccc(/C=N/N=C/c2ccc(O)cc2)o1` [8a, 4-{(E)-{(E)-[(5-Nitrofuran-2-yl)methylene]hydrazono}methyl}phenol]: in series [1], the “ipa/ipc, ratio of anodic” value was 0.943; the “ΔEp … (Epa − Epc)” value was 0.26 V; the “E1/2, half wave potential” value was −0.95 V; the “Epa, anodic wave potential” value is −0.82 V. In addition, the “Epc, cathodic wave potential” value in series [1] was −1.08 V.
`O=[N+]([O-])c1ccc(/C=N/N=C/c2ccc(O)cc2)s1` [8b, 4-(E)-(E)-[(5-Nitrothiophen-2-yl)methylene]hydrazonomethylphenol]: in series [1], the “ipa/ipc, ratio of anodic” value was found to be 1.002; the “ΔEp … (Epa − Epc)” value is on record as 0.24 V; the “E1/2, half wave potential” value is −0.94 V; the “Epa, anodic wave potential” value is listed as −0.82 V. Further, the “Epc, cathodic wave potential” value in series [1] was −1.06 V. Moreover, the “Toxicity to mammalian cells” value in series [3] is given as “moderate toxicity”. For the same compound, the “Cidal anti-amastigote activity against L. donovani” value in series [4] was “cidal”.
Take `O=[N+]([O-])c1ccc(/C=N/N=C/c2ccc([N+](=O)[O-])s2)cc1` [9b, (1E,2E)-1-(4-Nitrobenzylidene)-2-[(5-nitrothiophen-2-yl)methylene]hydrazine]: in series [1], the “ipa/ipc, ratio of anodic” value was 0.951; the “ΔEp … (Epa − Epc)” value is 0.24 V; the “E1/2, half wave potential” value is reported as −0.94 V; the “Epa, anodic wave potential” value is recorded as −0.82 V. Besides, the “Epc, cathodic wave potential” value in series [1] is −1.06 V.
Take `O=C(Cn1ccnc1[N+](=O)[O-])NCc1ccccc1` [Bzn, benznidazole, reference compound]: the IC50 at 72 h in series [2] is over 100 µM.
With `O=Cc1ccc([N+](=O)[O-])o1` [NFA, 5-nitro-2-furaldehyde, reference compound], in series [1], the “ipa/ipc, ratio of anodic” value amounted to 0.967; the “ΔEp … (Epa − Epc)” value stood at 0.28 V; the “E1/2, half wave potential” value is reported as −0.88 V; the “Epa, anodic wave potential” value is −0.74 V. Besides, the “Epc, cathodic wave potential” value in series [1] was −1.02 V.
Compound `NC(=O)N/N=C/c1ccc([N+](=O)[O-])o1` [NFZ, nitrofurazone, reference compound] gave an IC50 at 72 h in series [2] of over 100 µM.
Regarding `O=Cc1ccc([N+](=O)[O-])s1` [NTA, 5-nitrothiophene-2-carboxaldehyde, reference compound], in series [1], the “ipa/ipc, ratio of anodic” value is on record as 0.755; the “ΔEp … (Epa − Epc)” value is 0.20 V; the “E1/2, half wave potential” value is given as −0.96 V; the “Epa, anodic wave potential” value is recorded as −0.86 V. The “Epc, cathodic wave potential” value in series [1] is −1.06 V.
